Results reported in ChEMBL document CHEMBL2069190, “Identification of new γ-hydroxybutenolides that preferentially inhibit the activity of mPGES-1” (Bioorg Med Chem, 2012).
The source made the active and inactive calls. The calls are words filed in the database; no cut-off is given here.

Legend:
A549 [1] = assay: Antiinflammatory activity in human A549 cells assessed as inhibition of IL-1beta-induced mPGES1 expression at 1 uM treated 30 mins prior to IL-1beta challenge measured after 48 hrs by Western blot analysis relative to control; type: functional, cell-based
Method in brief: (§1)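 A549 cells (DMEM high glucose, 10% heat-inactivated FCS, penicillin/streptomycin, 37 °C, 5% CO2) pre-incubated 30 min with compound or vehicle (DMSO, 0.3%), then IL-1b (2 ng/mL) added. After 48 h, cells lysed; mPGES-1 protein analysed by Western blot with b-actin as loading control. Bands semi-quantified by densitometry as % of uninhibited DMSO control, mean SD, n = 3.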

A549 [2] = assay: Antiinflammatory activity in human A549 cells assessed as inhibition of IL-1beta-induced mPGES1 expression at 10 uM treated 30 mins prior to IL-1beta challenge measured after 48 hrs by Western blot analysis relative to control; type: functional, cell-based; method in brief: as §1
Prostaglandin E synthase = target: T1, Prostaglandin E synthase (Homo sapiens, UniProt O14684); assay: Inhibition of mPGES-1-mediated PGE2 formation in IL-1beta-stimulated human A549 cells preincubated for 10 mins measured after 1 min by RP-HPLC analysis; type: cell-based
T1 sequence (O14684 whole entry): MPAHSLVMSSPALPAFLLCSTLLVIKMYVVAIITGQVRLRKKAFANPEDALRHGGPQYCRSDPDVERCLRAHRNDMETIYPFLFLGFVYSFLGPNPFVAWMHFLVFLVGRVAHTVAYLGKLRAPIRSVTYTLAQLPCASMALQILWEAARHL
Method in brief: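 Microsomes from A549 cells treated 48 h with 1 ng/mL IL-1b, isolated by sonication and differential centrifugation (10,000×g 10 min, 174,000×g 1 h, 4 °C). Diluted in 0.1 M potassium phosphate pH 7.4 with 2.5 mM glutathione. Pre-incubated with compound or vehicle on ice, then 20 µM PGH2 added. PGE2 measured by RP-HPLC as % of DMSO control, mean S.E., n = 3–4.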

[3] = target: T2, Prostaglandin G/H synthase 1 (Ovis aries) (UniProt P05979); assay: Inhibition of ovine COX1 at 10 uM preincubated for 5 mins measured after 5 mins
T2 sequence (whole entry): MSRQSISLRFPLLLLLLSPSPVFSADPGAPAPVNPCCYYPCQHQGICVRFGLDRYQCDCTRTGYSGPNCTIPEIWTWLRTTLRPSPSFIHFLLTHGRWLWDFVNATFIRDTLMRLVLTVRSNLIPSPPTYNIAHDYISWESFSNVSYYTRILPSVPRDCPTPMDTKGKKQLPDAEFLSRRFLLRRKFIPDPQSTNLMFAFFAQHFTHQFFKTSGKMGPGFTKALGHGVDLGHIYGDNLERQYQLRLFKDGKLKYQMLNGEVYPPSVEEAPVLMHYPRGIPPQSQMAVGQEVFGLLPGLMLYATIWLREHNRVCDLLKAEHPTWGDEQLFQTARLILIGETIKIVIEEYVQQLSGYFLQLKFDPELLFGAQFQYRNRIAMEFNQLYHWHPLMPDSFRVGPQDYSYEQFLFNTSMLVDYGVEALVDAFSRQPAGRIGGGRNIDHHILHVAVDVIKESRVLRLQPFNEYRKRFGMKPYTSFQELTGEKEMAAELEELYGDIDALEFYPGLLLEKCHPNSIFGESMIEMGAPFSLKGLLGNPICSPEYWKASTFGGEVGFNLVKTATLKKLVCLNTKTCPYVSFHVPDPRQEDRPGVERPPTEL

[4] = target: T3, Prostaglandin G/H synthase 2 (Homo sapiens) (UniProt P35354); assay: Inhibition of human COX2 at 10 uM preincubated for 5 mins measured after 5 mins
T3 sequence (whole entry): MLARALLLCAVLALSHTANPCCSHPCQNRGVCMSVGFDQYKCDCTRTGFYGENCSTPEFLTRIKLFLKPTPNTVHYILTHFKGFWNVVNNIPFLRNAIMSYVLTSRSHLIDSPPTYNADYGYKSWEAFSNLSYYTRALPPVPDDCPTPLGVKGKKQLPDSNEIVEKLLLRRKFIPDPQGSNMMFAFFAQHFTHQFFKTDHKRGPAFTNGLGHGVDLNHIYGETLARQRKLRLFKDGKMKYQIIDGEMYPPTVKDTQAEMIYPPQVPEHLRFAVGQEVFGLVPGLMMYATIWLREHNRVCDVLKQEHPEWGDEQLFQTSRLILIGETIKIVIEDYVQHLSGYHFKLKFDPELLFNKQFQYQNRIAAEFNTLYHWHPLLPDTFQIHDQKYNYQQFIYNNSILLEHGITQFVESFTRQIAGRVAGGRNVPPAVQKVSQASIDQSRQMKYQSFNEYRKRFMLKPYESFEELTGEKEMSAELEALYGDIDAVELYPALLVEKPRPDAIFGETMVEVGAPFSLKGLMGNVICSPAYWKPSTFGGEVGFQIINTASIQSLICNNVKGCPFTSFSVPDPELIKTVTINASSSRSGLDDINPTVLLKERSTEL

[5] = target: T4, Polyunsaturated fatty acid 5-lipoxygenase (Homo sapiens) (UniProt P09917); assay: Inhibition of 5-lipoxygenase in A23187-stimulated human PMNL assessed as inhibition of 15-H(p)ETE formation preincubated 15 mins by RP-HPLC analysis
T4 sequence (whole entry): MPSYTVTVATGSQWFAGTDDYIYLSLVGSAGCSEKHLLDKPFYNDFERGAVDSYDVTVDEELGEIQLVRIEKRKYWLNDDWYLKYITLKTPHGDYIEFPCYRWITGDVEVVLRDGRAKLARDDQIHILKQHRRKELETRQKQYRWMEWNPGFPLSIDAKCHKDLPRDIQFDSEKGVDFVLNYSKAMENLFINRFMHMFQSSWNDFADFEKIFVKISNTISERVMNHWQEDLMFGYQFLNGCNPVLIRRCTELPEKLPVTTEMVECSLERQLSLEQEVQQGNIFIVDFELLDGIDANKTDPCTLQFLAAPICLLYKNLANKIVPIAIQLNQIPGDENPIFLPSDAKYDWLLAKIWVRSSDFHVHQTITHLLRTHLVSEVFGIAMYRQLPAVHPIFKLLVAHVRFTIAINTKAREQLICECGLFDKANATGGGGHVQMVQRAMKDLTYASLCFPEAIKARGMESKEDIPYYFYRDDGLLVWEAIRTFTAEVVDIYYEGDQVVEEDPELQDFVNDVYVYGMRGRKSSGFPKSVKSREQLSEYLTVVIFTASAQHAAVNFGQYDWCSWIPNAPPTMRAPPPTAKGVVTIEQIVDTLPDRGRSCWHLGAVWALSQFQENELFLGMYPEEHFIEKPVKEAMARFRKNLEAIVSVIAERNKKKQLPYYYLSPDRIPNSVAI

[6] = target: T5, Polyunsaturated fatty acid lipoxygenase ALOX15 (Homo sapiens) (UniProt P16050); assay: Inhibition of 15-lipoxygenase in A23187-stimulated human PMNL assessed as inhibition of 15-H(p)ETE formation preincubated 15 mins by RP-HPLC analysis
T5 sequence (whole entry): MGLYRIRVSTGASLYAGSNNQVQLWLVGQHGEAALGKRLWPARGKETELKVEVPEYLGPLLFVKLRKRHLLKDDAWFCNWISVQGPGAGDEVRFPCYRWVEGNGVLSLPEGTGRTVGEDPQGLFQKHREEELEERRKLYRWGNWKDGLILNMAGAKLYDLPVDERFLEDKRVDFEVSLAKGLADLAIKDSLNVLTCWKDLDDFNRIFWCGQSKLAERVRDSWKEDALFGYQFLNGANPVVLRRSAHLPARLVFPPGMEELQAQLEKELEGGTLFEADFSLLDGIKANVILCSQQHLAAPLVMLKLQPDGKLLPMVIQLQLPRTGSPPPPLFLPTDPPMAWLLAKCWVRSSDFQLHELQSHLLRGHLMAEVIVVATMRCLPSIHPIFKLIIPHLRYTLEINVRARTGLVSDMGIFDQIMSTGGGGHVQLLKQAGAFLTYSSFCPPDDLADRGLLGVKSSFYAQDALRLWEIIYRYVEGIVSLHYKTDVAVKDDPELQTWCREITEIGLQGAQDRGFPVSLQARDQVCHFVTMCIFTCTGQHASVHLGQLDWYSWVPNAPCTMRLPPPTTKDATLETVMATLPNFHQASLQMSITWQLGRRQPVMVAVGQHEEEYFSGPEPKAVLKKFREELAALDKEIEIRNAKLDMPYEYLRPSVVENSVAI

[7] = Inhibition of His-tagged human recombinant cPLA2alpha expressed in baculovirus infected insect sf9 cells assessed as inhibition of arachidonic acid formation after 1 hr by RP-HPLC analysis
[8] = Cytotoxicity against mouse […] cells at 10 uM after 24 hrs by MTT assay
[9] = Cytotoxicity against human primary monocytes at 10 uM after 24 hrs by MTT assay; conditions: monocyte
[10] = target: T6, Polyunsaturated fatty acid lipoxygenase ALOX12 (Homo sapiens) (UniProt P18054); assay: Inhibition of 12-lipoxygenase in A23187-stimulated human platelets assessed as reduction of 12(S)-H(P)ETE formation preincubated 15 mins by RP-HPLC analysis
T6 sequence (whole entry): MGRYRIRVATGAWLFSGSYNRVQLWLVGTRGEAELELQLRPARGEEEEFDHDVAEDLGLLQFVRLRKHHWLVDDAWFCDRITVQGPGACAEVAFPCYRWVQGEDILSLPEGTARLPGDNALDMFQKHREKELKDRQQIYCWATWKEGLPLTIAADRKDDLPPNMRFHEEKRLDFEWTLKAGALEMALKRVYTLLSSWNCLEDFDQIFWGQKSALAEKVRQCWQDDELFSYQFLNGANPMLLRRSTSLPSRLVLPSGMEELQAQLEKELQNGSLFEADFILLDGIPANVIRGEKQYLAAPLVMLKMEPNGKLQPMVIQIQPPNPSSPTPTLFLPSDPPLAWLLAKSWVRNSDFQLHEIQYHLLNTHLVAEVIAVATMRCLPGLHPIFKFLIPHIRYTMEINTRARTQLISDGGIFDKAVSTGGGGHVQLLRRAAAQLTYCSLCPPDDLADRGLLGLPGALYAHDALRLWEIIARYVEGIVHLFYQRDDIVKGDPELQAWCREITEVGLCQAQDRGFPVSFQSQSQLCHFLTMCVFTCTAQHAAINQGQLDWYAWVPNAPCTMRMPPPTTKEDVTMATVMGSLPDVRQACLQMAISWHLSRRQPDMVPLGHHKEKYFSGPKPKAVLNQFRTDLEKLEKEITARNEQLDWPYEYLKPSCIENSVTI

SMILES: C[C@@H]1C[C@H]2[C@@H]3CCC4=CC(=O)C=C[C@]4(C)[C@@]3(F)[C@@H](O)C[C@]2(C)[C@@]1(O)C(=O)CO
- inhibition (A549 [1]): Active

SMILES: O=C1OC(O)C(c2cccc(C(=O)N3CCCCC3)c2)=C1Br (stereo not drawn)
- inhibition (A549 [2]): inactive

SMILES: O=C1OC(O)C(c2ccc(C(=O)Nc3ccccc3)cc2)=C1Br (stereo not drawn)
- inhibition (A549 [2]): inactive
- IC50 (Prostaglandin E synthase): 0.9 µM
- inhibition [3]: inactive
- inhibition [4]: inactive
- inhibition [5]: 22%
- inhibition [6]: inactive
- inhibition [7]: inactive
- Activity [8]: Non-toxic
- Activity [9]: Non-toxic
- inhibition [10]: inactive

SMILES: O=C1OC(O)C(c2cccc(C(=O)NCc3ccccc3)c2)=C1Br (stereo not drawn)
- inhibition (A549 [2]): inactive

SMILES: O=C1OC(O)C(c2cccc(C(=O)N3CCCC3)c2)=C1Br (stereo not drawn)
- inhibition (A549 [2]): inactive

SMILES: O=C1OC(O)C(c2cccc(C(=O)Nc3ccccc3)c2)=C1Br (stereo not drawn)
- inhibition (A549 [2]): inactive

SMILES: O=C1OC(O)C(c2ccc(C(=O)NCc3ccccc3)cc2)=C1Br (stereo not drawn)
- inhibition (A549 [2]): inactive
- IC50 (Prostaglandin E synthase): 5.6 µM

SMILES: O=C1OC(O)C(c2cccc(C(=O)N3CCOCC3)c2)=C1Br (stereo not drawn)
- inhibition (A549 [2]): inactive

SMILES: O=C1OC(O)C(c2ccc(C(=O)N3CCNCC3)cc2)=C1Br (stereo not drawn)
- inhibition (A549 [2]): inactive

SMILES: O=C1OC(O)C(c2ccc(C(=O)N3CCCCC3)cc2)=C1Br (stereo not drawn)
- inhibition (A549 [2]): inactive

SMILES: O=C1OC(O)C(c2ccc(C(=O)N3CCCC3)cc2)=C1Br (stereo not drawn)
- inhibition (A549 [2]): inactive

SMILES: O=C1OC(O)C(c2cc3ccccc3s2)=C1Br (stereo not drawn)
- IC50 (Prostaglandin E synthase): > 10 µM

SMILES: O=C1OC(O)C(c2ccc(C(=O)N3CCOCC3)cc2)=C1Br (stereo not drawn)
- inhibition (A549 [2]): inactive
